Test results: ChEMBL document CHEMBL4706490, “New activators of eIF2α Kinase Heme-Regulated Inhibitor (HRI) with improved biophysical properties” (Eur J Med Chem, 2020)
Activity calls are given as the source filed them. The calls are words filed in the database; no cut-off is given here.

Experiments:
[1] = target: Eukaryotic translation initiation factor 2 subunit 1 (Homo sapiens) (UniProt P05198); experiment: Activation of eIF2alpha (unknown origin) assessed as fold stimulation ATF-4 surrogate eIF2alpha phosphorylation at 5 uM cell based Dual luciferase reporter assay; conditions: filed as activator
Sequence of Eukaryotic translation initiation factor 2 subunit 1 (Homo sapiens) (P05198 whole entry): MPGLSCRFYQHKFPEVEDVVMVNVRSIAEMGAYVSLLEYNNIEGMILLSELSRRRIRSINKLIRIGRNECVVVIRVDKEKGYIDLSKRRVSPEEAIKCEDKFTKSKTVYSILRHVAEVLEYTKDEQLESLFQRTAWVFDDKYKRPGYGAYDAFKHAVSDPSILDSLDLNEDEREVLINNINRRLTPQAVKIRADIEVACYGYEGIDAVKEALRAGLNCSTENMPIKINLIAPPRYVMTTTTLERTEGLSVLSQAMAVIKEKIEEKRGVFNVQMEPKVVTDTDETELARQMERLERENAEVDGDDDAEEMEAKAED
How it was run: (§1)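 Cells stably expressing firefly and renilla luciferase reporters were treated in 96-well plates at 10, 5, 2.5 and 1.25 µM and read with a dual glow luciferase kit. The firefly/renilla (F/R) ratio of each well was normalized to vehicle (DMSO) wells on the same plate, set at 1. Dose-response curves used triplicate points fitted to a logistic sigmoidal model.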

[2] = target: Eukaryotic translation initiation factor 2 subunit 1 (Homo sapiens) (UniProt P05198); experiment: Activation of eIF2alpha (unknown origin) assessed as fold stimulation ATF-4 surrogate eIF2alpha phosphorylation at 1.25 uM cell based Dual luciferase reporter assay; conditions: filed as activator; how it was run: as §1
[3] = Antiproliferative activity against human CRL-2813 cells assessed as inhibition of cell growth measured after 5 days by SRB assay; format: functional, cell-based
How it was run: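 CRL-2813 cells in 96-well plates were kept for 5 days with 0.5 to 20 µM compound, then fixed in cold 10% trichloroacetic acid and stained with sulforhodamine B; bound dye absorbance was read. Percent growth was calculated as 100×[(T−T0)/(C−T0)] using day 5 treated, control and time-zero readings. IC50 is the concentration giving 50% growth inhibition.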

CRL-2813 = experiment: Effect on p27Kip1 expression in human CRL-2813 cells at 5 uM measured after 8 hrs Western blot analysis; format: functional, cell-based
How it was run: (§2)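 CRL-2813 melanoma cells were grown in serum-containing, antibiotic-free medium to 70% confluence and treated with 5 µM compound for 8 hours. Lysates were made in M-PER on ice, protein was normalized by BCA, and samples were separated by SDS-PAGE. Blots were probed for CHOP, p27Kip1, cyclin D1 and β-actin.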

[4] = target: Eukaryotic translation initiation factor 2 subunit 1 (Homo sapiens) (UniProt P05198); experiment: Activation of eIF2alpha in human CRL-2813 cells assessed as eIF2alpha phosphorylation at 5 uM measured after 2 hrs Western blot analysis; format: cell-based
How it was run: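 Adherent human melanoma CRL-2813 cells were grown in serum-containing, antibiotic-free medium to 70% confluence and exposed to 5 µM compound or vehicle for 2 hours. Cells were lysed in M-PER on ice, and protein was quantified by BCA and boiled in Laemmli buffer. Lysates were run on SDS-PAGE and immunoblotted for phospho-Ser51 eIF2α, total eIF2α and β-actin.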

[5] = target: Eukaryotic translation initiation factor 2 subunit 1 (Homo sapiens) (UniProt P05198); experiment: Activation of eIF2alpha in human CRL-2813 cells assessed as increase in CHOP expression at 5 uM measured after 8 hrs Western blot analysis; format: cell-based; how it was run: as §2
[6] = target: Eukaryotic translation initiation factor 2 subunit 1 (Homo sapiens) (UniProt P05198); experiment: Activation of eIF2alpha in human CRL-2813 cells assessed as decrease in cyclin D1 expression at 5 uM measured after 8 hrs Western blot analysis; format: cell-based; how it was run: as §2
MCF7 = experiment: Antiproliferative activity against human MCF7 cells transfected with HRI siRNA at 0.27 to 10 uM after 3 days by SRB assay; conditions: dose 0.27-10 µM, time 3.0 day

SMILES	fold change (FC) [1]	fold change (FC) [2]	IC50 ([3]; Homo sapiens, CRL2813, 120 h) [nM]	also measured
N#Cc1cccc(NC(=O)N[C@H]2CC[C@H](Oc3ccc(C(F)(F)F)cc3)C2)c1	1.6	0.8	6500	–
N#Cc1cc(NC(=O)NC2CC(Oc3ccc(C(F)(F)F)cc3)C2)cc(C(F)(F)F)c1 (trans isomer) [listing 1 of 2 here]	10	4.4	–	Activity (CRL-2813): inactive; Activity ([4]; filed as activator): Active; Activity ([5]; filed as activator): Active; Activity ([6]; filed as activator): Active; Activity (MCF7): inactive
N#Cc1cc(NC(=O)NC2CC(Oc3ccc(C(F)(F)F)cc3)C2)cc(C(F)(F)F)c1 (cis isomer)	8.4	4.3	–	–
N#Cc1cccc(NC(=O)NC2CC(Oc3ccc(C(F)(F)F)cc3)C2)c1 (stereo in doubt; cis) [listing 1 of 2 here]	–	–	–	IC50 ([3]; crl-2813): > 10000 nM
N#Cc1cc(F)cc(NC(=O)N[C@H]2CC[C@H](Oc3ccc(C(F)(F)F)cc3)C2)c1	8	2.4	1900	–
O=C(Nc1ccc(F)c(F)c1)NC1CC(Oc2ccc(C(F)(F)F)cc2)C1 (trans isomer)	4.5	2.2	5500	–
O=C(Nc1cccc(C(F)(F)F)c1)NC1CC(Oc2ccc(C(F)(F)F)cc2)C1 (trans isomer) [listing 1 of 2 here]	–	–	3400	–
Cc1ccc(F)cc1NC(=O)NC1CCC(Oc2ccc(C(F)(F)F)cc2)CC1 (configuration not stated)	1.5	1.8	5300	Activity (CRL-2813): inactive; Activity ([4]; filed as activator): Active; Activity ([5]; filed as activator): Active; Activity ([6]; filed as activator): Active
O=C(Nc1ccc(F)c(F)c1)NC1CCC(Oc2ccc(C(F)(F)F)cc2)CC1 (trans isomer)	5.6	2.9	1300	–
N#Cc1cccc(NC(=O)NC2CC(Oc3ccc(C(F)(F)F)cc3)C2)c1 (stereo in doubt; trans) [listing 2 of 2 here]	–	–	–	IC50 ([3]; crl-2813): 4900 nM
O=C(Nc1cccc(C(F)(F)F)c1)NC1CC(Oc2ccc(C(F)(F)F)cc2)C1 (cis isomer) [listing 2 of 2 here]	–	–	–	IC50 ([3]; crl-2813): 2600 nM
N#Cc1cc(NC(=O)NC2CC(Oc3ccc(C(F)(F)F)cc3)C2)cc(C(F)(F)F)c1 (trans isomer) [listing 2 of 2 here]	–	–	900	–
O=C(Nc1cccc(C(F)(F)F)c1)N[C@H]1CC[C@H](Oc2ccc(C(F)(F)F)cc2)C1	7	1.2	2500	–
N#Cc1ccc(NC(=O)NC2CCC(Oc3ccc(C(F)(F)F)cc3)CC2)cc1F (trans isomer)	10.4	5.5	460	Activity (CRL-2813): inactive; Activity ([4]; filed as activator): Active; Activity ([5]; filed as activator): Active; Activity ([6]; filed as activator): Active; Activity (MCF7): inactive
O=C(Nc1cccc(C(F)(F)F)c1)NC1CC(Oc2ccc(C(F)(F)F)cc2)C1 (trans isomer) [listing 2 of 2 here]	6.5	2.4	–	–

More lines, main results first:

fold change (FC) [1]	fold change (FC) [2]	SMILES	IC50 ([3]; Homo sapiens, CRL2813, 120 h) [nM]	also measured
1.3	1.4	Cc1ccc(F)cc1NC(=O)N[C@H]1CC[C@H](Oc2ccc(C(F)(F)F)cc2)C1	8000	–
1.4	0.7	Cc1ccc(F)cc1NC(=O)NC1CC(Oc2ccc(C(F)(F)F)cc2)C1 (configuration not stated)	> 10000	–
13.8	5.7	N#Cc1cc(NC(=O)NC2CCC(Oc3ccc(C(F)(F)F)cc3)CC2)cc(C(F)(F)F)c1 (configuration not stated)	350	Activity (CRL-2813): inactive; Activity ([4]; filed as activator): Active; Activity ([5]; filed as activator): Active; Activity ([6]; filed as activator): Active; Activity (MCF7): inactive
6.2	2.4	N#Cc1ccc(NC(=O)NC2CCC(Oc3ccc(C(F)(F)F)cc3)CC2)c(F)c1 (configuration not stated)	1400	–
0.9	1.1	N#Cc1cccc(NC(=O)NC2CC(Oc3ccc(C(F)(F)F)cc3)C2)c1 (stereo in doubt; cis) [listing 2 of 2 here]	–	–
9.9	4.7	O=C(Nc1cccc(F)c1F)NC1CCC(Oc2ccc(C(F)(F)F)cc2)CC1 (configuration not stated)	1600	Activity (CRL-2813): inactive; Activity ([4]; filed as activator): Active; Activity ([5]; filed as activator): Active; Activity ([6]; filed as activator): Active
5.3	2	N#Cc1cc(F)cc(NC(=O)NC2CC(Oc3ccc(C(F)(F)F)cc3)C2)c1 (trans isomer)	2800	–
8.3	3.1	N#Cc1cc(NC(=O)N[C@H]2CC[C@H](Oc3ccc(C(F)(F)F)cc3)C2)cc(C(F)(F)F)c1	1200	–
3.5	1.6	N#Cc1cccc(NC(=O)NC2CC(Oc3ccc(C(F)(F)F)cc3)C2)c1 (stereo in doubt; trans) [listing 1 of 2 here]	–	–
6.1	1.9	N#Cc1cccc(NC(=O)NC2CCC(Oc3ccc(C(F)(F)F)cc3)CC2)c1 (configuration not stated)	1600	–
6.2	1.2	O=C(Nc1cccc(C(F)(F)F)c1)NC1CC(Oc2ccc(C(F)(F)F)cc2)C1 (cis isomer) [listing 1 of 2 here]	–	–
9.3	4.6	N#Cc1cc(F)cc(NC(=O)NC2CCC(Oc3ccc(C(F)(F)F)cc3)CC2)c1 (configuration not stated)	630	Activity (CRL-2813): inactive; Activity ([4]; filed as activator): Active; Activity ([5]; filed as activator): Active; Activity ([6]; filed as activator): Active; Activity (MCF7): inactive
1.5	1	N#Cc1ccc(F)c(NC(=O)NC2CCC(Oc3ccc(C(F)(F)F)cc3)CC2)c1 (configuration not stated)	> 10000	Activity (CRL-2813): inactive; Activity [4]: inactive; Activity [5]: inactive; Activity [6]: inactive
6.2	0.8	O=C(Nc1cccc(F)c1F)NC1CC(Oc2ccc(C(F)(F)F)cc2)C1 (trans isomer)	2300	–
9.2	3.6	O=C(Nc1cccc(C(F)(F)F)c1)NC1CCC(Oc2ccc(C(F)(F)F)cc2)CC1 (configuration not stated)	900	–
6.1	3.7	N#Cc1cc(NC(=O)NC2CCC(Oc3ccc(C(F)(F)F)cc3)CC2)ccc1F (configuration not stated)	1400	–
3.5	0.9	O=C(Nc1ccc(F)c(F)c1)N[C@H]1CC[C@H](Oc2ccc(C(F)(F)F)cc2)C1	5200	–
